Assay results reported in ChEMBL document CHEMBL4706701, “Synthesis and biological activity of selenopsammaplin A and its analogues as antitumor agents with DOT1L inhibitory activity” (Bioorg Med Chem, 2021).
pIC50: −log10 of the molar value. Activity calls are given as the source filed them. No cut-off for these calls is given here.

How the values were obtained:
MDA-MB-231 [1] = experiment: Down regulation of CDH2 mRNA expression in human MDA-MB-231 cells at 50 to 200 nM measured after 24 hrs by RT-PCR analysis; type: functional, cell-based; details: dose 50-200 nM
[2] = Selectivity ratio of IC50 for human MCF-10A cells to IC50 for human SNU-638 cells
Method in brief: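 Cytotoxicity by SRB assay: cells seeded in 96-well plates and treated with compounds; fixed, stained with 0.4% SRB in 1% acetic acid, dye dissolved in 10 mM Tris (pH 10.0), absorbance read at 515 nm. IC50 by non-linear regression, means of at least three experiments; ratio of MCF10A IC50 to cancer-line IC50.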

MCF-10A = experiment: Cytotoxicity against human MCF-10A cells assessed as reduction in cell viability by SRB assay; type: cell-based
Method in brief: (§1)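 Cells seeded in 96-well plates and exposed to compounds for the stated times. Zero-day controls were incubated 30 min. Cells were fixed and stained with 0.4% SRB in 1% acetic acid, and bound dye was dissolved in 10 mM Tris (pH 10.0). A515 was read, and IC50 was calculated by non-linear regression.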

[3] = target: Histone-lysine N-methyltransferase, H3 lysine-79 specific (Homo sapiens) (UniProt Q8TEK3); experiment: Inhibition of DOT1L in human MDA-MB-231 cells assessed as down regulation of H3K79me2 expression at 200 nM by Western blot analysis; type: cell-based
Method in brief: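 MDA-MB-231 lysates were made in 2× SDS sample buffer with vanadate and fluoride. 5-20 μg protein was run on 8–15% SDS-PAGE and blotted to PVDF. Membranes were blocked in 5% BSA, probed for H3K79me2 with total histone H3, and detected by ECL. Mean ± SD (n = 3), representative of three separate experiments.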

MDA-MB-231 [4] = experiment: Antitumor activity against human MDA-MB-231 cells xenografted in BALB/c nu mouse assessed as tumor growth inhibition at 5 mg/kg, ip administered thrice per week for 38 days by caliper method relative to control; type: functional; details: MDA-MB-231, ip, 912 h, time 38 day, read-out: TGI
Method in brief: (§2)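 Female BALB/c-nu mice (5–6 wk) given 1 × 10⁷ luciferase-expressing MDA-MB-231 cells in 50:50 DMEM/Matrigel into the fourth fat pad; randomized after 10 days (six per group). Dosed ip in EtOH/Cremophor/saline (5:5:90) three times weekly for 38 days. Tumor L, W, H measured by caliper, volume = LWH/2; body weight weekly; tumors excised and weighed at termination.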

MDA-MB-231 [5] = experiment: Down regulation of VIM expression in human MDA-MB-231 cells at 50 to 200 nM measured after 48 hrs by Western blot analysis; type: functional, cell-based; details: dose 50-200 nM
Method in brief: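 MDA-MB-231 cells exposed to compound for 48 h; lysates in 2× SDS sample buffer with orthovanadate and NaF, protein by BCA. 5–20 μg resolved on 8–15% SDS-PAGE, PVDF, BSA block, probed for E-cadherin, N-cadherin, ZEB1, vimentin; ECL detection, β-actin internal control, band densitometry. Mean ± SD (n = 3), three experiments.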

MDA-MB-231 [6] = experiment: Down regulation of VIM mRNA expression in human MDA-MB-231 cells at 50 to 200 nM measured after 24 hrs by RT-PCR analysis; type: functional, cell-based; details: dose 50-200 nM
MDA-MB-231 [7] = experiment: Antimetastatic activity against human MDA-MB-231 cells xenografted in BALB/c nu mouse assessed as down regulation of H3K79me2 expression in tumor tissue at 5 to 15 mg/kg, ip administered thrice per week for 38 days measured 1 week post last dose by H and E staining based immunohistochemical analysis; type: functional, organism-based; details: dose 5-15 mg/kg, time 45.0 day
Method in brief: (§3)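 Tumors and lungs from orthotopic MDA-MB-231/Luc nude mice (ip dosing three times weekly, 38 days) fixed in 4% PFA, paraffin-embedded, sectioned, antigen-retrieved. Lungs H&E-stained for metastatic cells; tumor sections immunostained for Ki67, H3K79me2, E-cadherin, vimentin with HRP detection, hematoxylin counterstain, imaged at 200×.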

MDA-MB-231 [8] = experiment: Antimetastatic activity against human MDA-MB-231 cells xenografted in ip dosed BALB/c nu mouse assessed as down regulation of vimentin expression in tumor tissue administered thrice per week for 38 days measured 1 week post last dose by Western blot analysis; type: functional, organism-based; details: dose 5-15 mg/kg, time 45.0 day
Method in brief: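 Frozen tumor portions from the orthotopic MDA-MB-231 nude mouse study homogenized in complete lysis buffer; protein by Bradford assay. Western blotting for H3K79me2, E-cadherin and vimentin, β-actin internal control, band intensities semi-quantified; three separate experiments.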

[9] = Selectivity ratio of IC50 for human MCF-10A cells to IC50 for human HCT-116 cells; type: toxicity; details: MCF-10A cells versus HCT-116 cells, read-out: Ratio IC50
MDA-MB-231 [10] = experiment: Down regulation of ZEB1 mRNA expression in human MDA-MB-231 cells at 50 to 200 nM measured after 24 hrs by RT-PCR analysis; type: functional, cell-based; details: dose 50-200 nM
SK-HEP1 = experiment: Cytotoxicity against human SK-HEP1 cells assessed as reduction in cell viability by SRB assay; type: functional, cell-based; method in brief: as §1
MDA-MB-231 [11] = experiment: Antiinvasive activity in human MDA-MB-231 cells assessed as reduction in cell invasion through matrigel-coated chamber after 24 hrs by diff-quik staining based microscopic analysis; type: functional; details: dose 50-400 nM
Method in brief: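 MDA-MB-231 cells pretreated with compound (50–400 nM) for 24 h, harvested into serum-free medium and plated at 0.5–1 × 10⁶ cells/chamber on transwell inserts (8 μm pores) coated with type I collagen and 1:20 Matrigel/PBS; 30% FBS medium as chemoattractant below. After 24 h, invaded cells fixed, Diff-Quik stained, counted in 5 random fields at 200×; three separate experiments.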

MDA-MB-231 [12] = experiment: Antitumor activity against human MDA-MB-231 cells xenografted in BALB/c nu mouse assessed as tumor growth inhibition at 15 mg/kg, ip administered thrice per week for 38 days by caliper method relative to control; type: functional; details: MDA-MB-231, ip, 912 h, time 38 day, read-out: TGI; method in brief: as §2
MDA-MB-231 [13] = experiment: Antimetastatic activity against human MDA-MB-231 cells xenografted in BALB/c nu mouse assessed as up regulation of E-cadherin expression in tumor tissue at 5 to 15 mg/kg, ip administered thrice per week for 38 days measured 1 week post last dose by H and E staining based immunohistochemical analysis; type: functional, organism-based; details: dose 5-15 mg/kg, time 45.0 day; method in brief: as §3
MDA-MB-231 [14] = experiment: Antimetastatic activity against human MDA-MB-231 cells xenografted in BALB/c nu mouse assessed as down regulation of vimentin expression in tumor tissue at 5 to 15 mg/kg, ip administered thrice per week for 38 days measured 1 week post last dose by H and E staining based immunohistochemical analysis; type: functional, organism-based; details: dose 5-15 mg/kg, time 45.0 day; method in brief: as §3
HCT-116 = experiment: Cytotoxicity against human HCT-116 cells assessed as reduction in cell viability by SRB assay; type: functional, cell-based; method in brief: as §1
MDA-MB-231 [15] = experiment: Antitumor activity against human MDA-MB-231 cells xenografted in BALB/c nu mouse assessed as reduction in tumor weight at 5 to 15 mg/kg, ip administered thrice per week for 38 days measured 1 week post last dose; type: functional, organism-based; details: dose 5-15 mg/kg, time 45.0 day; method in brief: as §2

Chain of Histone-lysine N-methyltransferase, H3 lysine-79 specific (Homo sapiens) (Q8TEK3 whole entry, looked up): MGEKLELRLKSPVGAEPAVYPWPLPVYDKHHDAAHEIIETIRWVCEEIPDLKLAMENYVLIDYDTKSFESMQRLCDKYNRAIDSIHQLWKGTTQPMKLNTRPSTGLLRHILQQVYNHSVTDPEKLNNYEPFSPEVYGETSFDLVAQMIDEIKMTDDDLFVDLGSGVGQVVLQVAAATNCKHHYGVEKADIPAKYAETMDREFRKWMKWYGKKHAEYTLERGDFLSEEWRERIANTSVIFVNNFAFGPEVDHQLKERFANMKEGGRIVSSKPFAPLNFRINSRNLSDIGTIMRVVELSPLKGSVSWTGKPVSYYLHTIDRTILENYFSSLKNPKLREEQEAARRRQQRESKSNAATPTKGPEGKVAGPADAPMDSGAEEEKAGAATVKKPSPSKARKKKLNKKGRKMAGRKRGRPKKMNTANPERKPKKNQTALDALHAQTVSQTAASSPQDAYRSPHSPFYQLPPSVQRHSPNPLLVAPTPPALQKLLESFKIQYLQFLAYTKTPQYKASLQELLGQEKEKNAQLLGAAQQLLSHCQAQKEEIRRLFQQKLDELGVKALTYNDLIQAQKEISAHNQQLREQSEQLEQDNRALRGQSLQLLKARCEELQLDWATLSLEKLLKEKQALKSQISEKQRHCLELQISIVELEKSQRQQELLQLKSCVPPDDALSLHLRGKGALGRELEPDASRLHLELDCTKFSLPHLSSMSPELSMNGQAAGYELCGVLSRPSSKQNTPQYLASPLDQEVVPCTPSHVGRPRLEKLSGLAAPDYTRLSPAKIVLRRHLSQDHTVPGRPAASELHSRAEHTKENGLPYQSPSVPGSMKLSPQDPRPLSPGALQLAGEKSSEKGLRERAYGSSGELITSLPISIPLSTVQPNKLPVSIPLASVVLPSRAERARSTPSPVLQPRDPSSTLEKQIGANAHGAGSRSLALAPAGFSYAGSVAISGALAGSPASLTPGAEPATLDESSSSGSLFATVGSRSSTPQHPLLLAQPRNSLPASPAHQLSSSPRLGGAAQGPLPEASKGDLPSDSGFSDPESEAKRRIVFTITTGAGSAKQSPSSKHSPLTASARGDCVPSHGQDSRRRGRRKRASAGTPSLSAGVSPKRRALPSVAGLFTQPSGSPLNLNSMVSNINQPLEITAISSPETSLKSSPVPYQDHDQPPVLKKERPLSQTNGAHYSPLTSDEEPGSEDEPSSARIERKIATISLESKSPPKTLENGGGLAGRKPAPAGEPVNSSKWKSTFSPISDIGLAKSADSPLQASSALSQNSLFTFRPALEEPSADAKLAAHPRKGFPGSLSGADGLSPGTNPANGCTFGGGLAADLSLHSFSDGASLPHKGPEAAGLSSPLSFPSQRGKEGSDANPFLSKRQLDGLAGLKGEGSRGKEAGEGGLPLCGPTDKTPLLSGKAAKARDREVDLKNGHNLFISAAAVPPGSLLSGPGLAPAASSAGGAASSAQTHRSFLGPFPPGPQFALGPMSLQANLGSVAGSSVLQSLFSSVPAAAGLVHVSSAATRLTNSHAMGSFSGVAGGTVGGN

O=C(NCC[Se][Se]CCNC(=O)/C(Cc1ccccc1)=N/O)/C(Cc1ccccc1)=N/O
Activity (MDA-MB-231 [1]): Active | Ratio IC50 [2]: >100 | pIC50 (MCF-10A): 4.74 | H3K79me2 downregulation (active/not active) [3]: Active | inhibition in vivo at 5 mg/kg (MDA-MB-231 [4]): 45.5% | Activity (MDA-MB-231 [5]): Active | Activity (MDA-MB-231 [6]): Active | Activity (MDA-MB-231 [7]): Active | Activity (MDA-MB-231 [8]): Dose-dependent effect | selectivity ratio [9]: > 100 | Activity (MDA-MB-231 [10]): Active | pIC50 (SK-HEP1): 6.92 | Activity (MDA-MB-231 [11]): Dose-dependent effect | inhibition in vivo at 15 mg/kg (MDA-MB-231 [12]): 55.1% | Activity (MDA-MB-231 [13]): Active | Activity (MDA-MB-231 [14]): Active | pIC50 (HCT-116): 7.05 | Activity (MDA-MB-231 [15]): Active
